From ChEMBL document CHEMBL4680175, “Sulfonamide-based ring-fused analogues for CAN508 as novel carbonic anhydrase inhibitors endowed with antitumor activity: Design, synthesis, and in vitro biological evaluation” (Eur J Med Chem, 2020)
Active and inactive are the calls of the source. The calls are words filed in the database; no cut-off is given here.

Experiments:
NCI-H522 = assay: Antitumor activity against human NCI-H522 cells assessed as cell growth inhibition at 10 uM incubated for 48 hrs by sulforhodamine B assay; type: functional; conditions: read-out: GI
In short: (§1)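 NCI Drug Evaluation Branch protocol: primary single-dose screen at 10 μM across a 57-line human cancer panel. Drug exposure is 48 h. Cell growth and viability are read by sulforhodamine B assay. Data are given as a mean graph of percent growth of treated cells and reported as percentage growth inhibition (GI%).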

SF-539 = assay: Antitumor activity against human SF539 cells assessed as cell growth inhibition at 10 uM incubated for 48 hrs by sulforhodamine B assay; type: functional; conditions: read-out: GI; in short: as §1
MOLT-4 = assay: Antitumor activity against human MOLT4 cells assessed as cell growth inhibition at 10 uM incubated for 48 hrs by sulforhodamine B assay; type: functional; conditions: read-out: GI; in short: as §1
Carbonic anhydrase 9 = Carbonic anhydrase 9 (Homo sapiens, UniProt Q16790); assay: Inhibition of recombinant human carbonic anhydrase 9 preincubated with enzyme for 15 mins by phenol red dye based stopped flow CO2 hydrase assay
SNB-75 = assay: Antitumor activity against human SNB-75 cells assessed as cell growth inhibition at 10 uM incubated for 48 hrs by sulforhodamine B assay; type: functional; conditions: read-out: GI
In short: (§2)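 NCI one-dose screen: 57-cell-line panel exposed at 10 μM for 48 h, Drug Evaluation Branch protocol. Growth and viability read by sulforhodamine B; data given as percent growth inhibition from the mean-graph of percent growth of treated cells.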

MDA-MB-468 = assay: Antitumor activity against human MDA-MB-468 cells assessed as cell growth inhibition at 10 uM incubated for 48 hrs by sulforhodamine B assay; type: functional; conditions: read-out: GI; in short: as §1
K562 = assay: Antitumor activity against human K562 cells assessed as cell growth inhibition at 10 uM incubated for 48 hrs by sulforhodamine B assay; type: functional; conditions: read-out: GI; in short: as §1
HOP-92 = assay: Antitumor activity against human HOP92 cells assessed as cell growth inhibition at 10 uM incubated for 48 hrs by sulforhodamine B assay; type: functional; conditions: read-out: GI; in short: as §1
Malme-3M = assay: Antitumor activity against human MALME-3M cells assessed as cell growth inhibition at 10 uM incubated for 48 hrs by sulforhodamine B assay; type: functional; conditions: read-out: GI; in short: as §1
U-251 = assay: Antitumor activity against human U251 cells assessed as cell growth inhibition at 10 uM incubated for 48 hrs by sulforhodamine B assay; type: functional; conditions: read-out: GI; in short: as §2
HCT-116 = assay: Antitumor activity against human HCT116 cells assessed as cell growth inhibition at 10 uM incubated for 48 hrs by sulforhodamine B assay; type: functional; conditions: read-out: GI; in short: as §1
CAKI-1 = assay: Antitumor activity against human CAKI-1 cells assessed as cell growth inhibition at 10 uM incubated for 48 hrs by sulforhodamine B assay; type: functional; conditions: read-out: GI; in short: as §1
Carbonic anhydrase 12 = Carbonic anhydrase 12 (Homo sapiens, UniProt O43570); assay: Inhibition of recombinant human carbonic anhydrase 12 preincubated with enzyme for 15 mins by phenol red dye based stopped flow CO2 hydrase assay
NCI/ADR-RES = assay: Antitumor activity against human NCI/ADR-RES cells assessed as cell growth inhibition at 10 uM incubated for 48 hrs by sulforhodamine B assay; type: functional, cell-based; in short: as §1
CCRF-CEM = assay: Antitumor activity against human CCRF-CEM cells assessed as cell growth inhibition at 10 uM incubated for 48 hrs by sulforhodamine B assay; type: functional; conditions: read-out: GI; in short: as §1
SK-MEL-5 = assay: Antitumor activity against human SK-MEL-5 cells assessed as cell growth inhibition at 10 uM incubated for 48 hrs by sulforhodamine B assay; type: functional; conditions: read-out: GI; in short: as §1
DU-145 = assay: Antitumor activity against human DU-145 cells assessed as cell growth inhibition at 10 uM incubated for 48 hrs by sulforhodamine B assay; type: functional; conditions: read-out: GI; in short: as §1
T47D = assay: Antitumor activity against human T-47D cells assessed as cell growth inhibition at 10 uM incubated for 48 hrs by sulforhodamine B assay; type: functional; conditions: read-out: GI; in short: as §2
LOX IMVI = assay: Antitumor activity against human LOX IMVI cells assessed as cell growth inhibition at 10 uM incubated for 48 hrs by sulforhodamine B assay; type: functional; conditions: read-out: GI; in short: as §1
UO-31 = assay: Antitumor activity against human UO-31 cells assessed as cell growth inhibition at 10 uM incubated for 48 hrs by sulforhodamine B assay; type: functional; conditions: read-out: GI; in short: as §2
RPMI-8226 = assay: Antitumor activity against human RPMI8226 cells assessed as cell growth inhibition at 10 uM incubated for 48 hrs by sulforhodamine B assay; type: functional; conditions: read-out: GI; in short: as §1
SN12C = assay: Antitumor activity against human SN12C cells assessed as cell growth inhibition at 10 uM incubated for 48 hrs by sulforhodamine B assay; type: functional; conditions: read-out: GI; in short: as §1
BT-549 = assay: Antitumor activity against human BT-549 cells assessed as cell growth inhibition at 10 uM incubated for 48 hrs by sulforhodamine B assay; type: functional; conditions: read-out: GI; in short: as §1
MCF7 = assay: Antitumor activity against human MCF7 cells assessed as cell growth inhibition at 10 uM incubated for 48 hrs by sulforhodamine B assay; type: functional; conditions: read-out: GI; in short: as §1
HOP-62 = assay: Antitumor activity against human HOP62 cells assessed as cell growth inhibition at 10 uM incubated for 48 hrs by sulforhodamine B assay; type: functional; conditions: read-out: GI; in short: as §1
SF-268 = assay: Antitumor activity against human SF268 cells assessed as cell growth inhibition at 10 uM incubated for 48 hrs by sulforhodamine B assay; type: functional; conditions: read-out: GI; in short: as §1
PC-3 = assay: Antitumor activity against human PC-3 cells assessed as cell growth inhibition at 10 uM incubated for 48 hrs by sulforhodamine B assay; type: functional; conditions: read-out: GI; in short: as §1
Hs-578T = assay: Antitumor activity against human HS 578T cells assessed as cell growth inhibition at 10 uM incubated for 48 hrs by sulforhodamine B assay; type: functional; conditions: read-out: GI; in short: as §1
Carbonic anhydrase 1 = Carbonic anhydrase 1 (Homo sapiens, UniProt P00915); assay: Inhibition of recombinant human carbonic anhydrase 1 preincubated with enzyme for 15 mins by phenol red dye based stopped flow CO2 hydrase assay
OVCAR-3 = assay: Antitumor activity against human OVCAR-3 cells assessed as cell growth inhibition at 10 uM incubated for 48 hrs by sulforhodamine B assay; type: functional; conditions: read-out: GI; in short: as §1
NCI-H460 = assay: Antitumor activity against human NCI-H460 cells assessed as cell growth inhibition at 10 uM incubated for 48 hrs by sulforhodamine B assay; type: functional; conditions: read-out: GI; in short: as §1
Carbonic anhydrase 2 = Carbonic anhydrase 2 (Homo sapiens, UniProt P00918); assay: Inhibition of recombinant human carbonic anhydrase 2 preincubated with enzyme for 15 mins by phenol red dye based stopped flow CO2 hydrase assay
[1] = target: Cyclin-dependent kinase 2/cyclin E1 (Homo sapiens, UniProt P24941); assay: Inhibition of CDK2/cyclin E (unknown origin) expressed in baculovirus infected Sf21 insect cells using histone H1 as substrate in presence of [gamma33P]ATP
KM12 = assay: Antitumor activity against human KM12 cells assessed as cell growth inhibition at 10 uM incubated for 48 hrs by sulforhodamine B assay; type: functional; conditions: read-out: GI; in short: as §1
SK-MEL-2 = assay: Antitumor activity against human SK-MEL-2 cells assessed as cell growth inhibition at 10 uM incubated for 48 hrs by sulforhodamine B assay; type: functional; conditions: read-out: GI; in short: as §1
MDA-MB-231 = assay: Antitumor activity against human MDA-MB-231/ATCC cells assessed as cell growth inhibition at 10 uM incubated for 48 hrs by sulforhodamine B assay; type: functional; conditions: read-out: GI; in short: as §1
CDK9/cyclin T1 = CDK9/cyclin T1 (Homo sapiens, UniProt P50750); assay: Inhibition of human full-length N-terminal GST/His6-tagged CDK9 (1 to 372 residues)/His6-tagged Cyclin-T1 (1 to 726 residues) expressed in sf9 cells using (YSPTSPS)2KK peptide as substrate in presence of [gamma33P]ATP
CDK9/cyclin T1, sequence (O60563 whole entry, the tested form may be a part): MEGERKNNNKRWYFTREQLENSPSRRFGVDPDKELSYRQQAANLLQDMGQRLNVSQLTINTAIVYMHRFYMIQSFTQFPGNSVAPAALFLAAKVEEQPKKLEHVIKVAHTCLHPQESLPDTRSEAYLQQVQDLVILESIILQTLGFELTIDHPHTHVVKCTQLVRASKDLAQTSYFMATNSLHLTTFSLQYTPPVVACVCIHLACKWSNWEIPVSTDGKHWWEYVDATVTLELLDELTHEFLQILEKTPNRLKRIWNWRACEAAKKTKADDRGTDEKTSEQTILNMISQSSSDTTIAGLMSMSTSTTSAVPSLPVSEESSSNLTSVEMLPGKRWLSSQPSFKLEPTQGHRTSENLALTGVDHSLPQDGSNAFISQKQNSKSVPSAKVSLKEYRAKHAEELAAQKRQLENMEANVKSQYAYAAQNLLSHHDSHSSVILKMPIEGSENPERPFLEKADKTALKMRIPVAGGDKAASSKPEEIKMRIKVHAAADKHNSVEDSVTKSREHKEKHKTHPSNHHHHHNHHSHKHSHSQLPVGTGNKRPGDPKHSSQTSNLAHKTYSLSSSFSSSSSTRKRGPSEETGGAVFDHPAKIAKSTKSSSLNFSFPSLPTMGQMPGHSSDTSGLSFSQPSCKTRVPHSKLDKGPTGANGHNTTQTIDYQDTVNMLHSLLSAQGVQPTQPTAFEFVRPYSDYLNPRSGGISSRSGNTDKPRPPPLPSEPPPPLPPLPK
CDK9/cyclin T1, sequence (P50750 whole entry, the tested form may be a part): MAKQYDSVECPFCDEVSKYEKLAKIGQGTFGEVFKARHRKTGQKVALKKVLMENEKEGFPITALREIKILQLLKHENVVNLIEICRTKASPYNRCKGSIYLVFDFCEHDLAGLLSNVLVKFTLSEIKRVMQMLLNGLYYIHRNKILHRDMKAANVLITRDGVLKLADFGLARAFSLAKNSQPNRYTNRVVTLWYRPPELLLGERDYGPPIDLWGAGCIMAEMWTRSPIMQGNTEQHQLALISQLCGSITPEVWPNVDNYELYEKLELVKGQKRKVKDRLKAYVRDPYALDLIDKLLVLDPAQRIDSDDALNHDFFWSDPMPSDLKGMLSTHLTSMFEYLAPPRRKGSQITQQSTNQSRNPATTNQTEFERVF

Carbonic anhydrase 1, sequence (P00915 whole entry): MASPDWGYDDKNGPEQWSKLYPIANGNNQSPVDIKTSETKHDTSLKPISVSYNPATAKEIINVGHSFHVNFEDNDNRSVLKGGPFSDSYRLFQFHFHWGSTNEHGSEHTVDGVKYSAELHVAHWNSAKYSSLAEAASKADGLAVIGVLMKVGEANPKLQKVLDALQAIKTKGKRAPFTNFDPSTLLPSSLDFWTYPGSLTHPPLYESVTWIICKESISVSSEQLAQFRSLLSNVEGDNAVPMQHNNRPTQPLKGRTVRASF
Carbonic anhydrase 12, sequence (O43570 whole entry): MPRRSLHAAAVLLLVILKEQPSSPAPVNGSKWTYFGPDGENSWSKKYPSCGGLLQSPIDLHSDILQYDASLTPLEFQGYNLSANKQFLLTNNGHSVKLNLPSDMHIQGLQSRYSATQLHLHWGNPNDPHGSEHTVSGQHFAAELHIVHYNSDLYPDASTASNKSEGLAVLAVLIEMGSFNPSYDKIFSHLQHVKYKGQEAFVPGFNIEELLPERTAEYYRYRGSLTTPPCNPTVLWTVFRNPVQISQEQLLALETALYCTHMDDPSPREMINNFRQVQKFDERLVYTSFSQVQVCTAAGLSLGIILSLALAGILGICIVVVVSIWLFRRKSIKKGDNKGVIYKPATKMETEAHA

## Nc1nn2cc(-c3ccccc3)[nH]c2c1/N=N/c1ccc(S(N)(=O)=O)cc1
NCI-H522
  inhibition of growth at 10 µM: 69%
SF-539
  inhibition of growth at 10 µM: 80%
MOLT-4
  inhibition of growth at 10 µM: 86%
Carbonic anhydrase 9
  Ki: 38.1 nM
SNB-75
  inhibition of growth at 10 µM: 99%
MDA-MB-468
  inhibition of growth at 10 µM: 67%
K562
  inhibition of growth at 10 µM: 67%
HOP-92
  inhibition of growth at 10 µM: 74%
Malme-3M
  inhibition of growth at 10 µM: 74%
U-251
  inhibition of growth at 10 µM: 61%
HCT-116
  inhibition of growth at 10 µM: 77%
CAKI-1
  inhibition of growth at 10 µM: 96%
Carbonic anhydrase 12
  Ki: 30.6 nM
NCI/ADR-RES
  Activity: inactive
CCRF-CEM
  inhibition of growth at 10 µM: 80%
SK-MEL-5
  inhibition of growth at 10 µM: 73%
DU-145
  inhibition of growth at 10 µM: 57%
T47D
  inhibition of growth at 10 µM: 57%
LOX IMVI
  inhibition of growth at 10 µM: 83%
UO-31
  inhibition of growth at 10 µM: 81%
RPMI-8226
  inhibition of growth at 10 µM: 94%
SN12C
  inhibition of growth at 10 µM: 80%
BT-549
  inhibition of growth at 10 µM: 41%
MCF7
  inhibition of growth at 10 µM: 54%
HOP-62
  inhibition of growth at 10 µM: 58%
SF-268
  inhibition of growth at 10 µM: 63%
PC-3
  inhibition of growth at 10 µM: 68%
Hs-578T
  inhibition of growth at 10 µM: 95%
Carbonic anhydrase 1
  Ki: 957 nM
OVCAR-3
  inhibition of growth at 10 µM: 53%
NCI-H460
  inhibition of growth at 10 µM: 80%
Carbonic anhydrase 2
  Ki: 75.4 nM
[1]
  IC50: > 25000 nM
KM12
  inhibition of growth at 10 µM: 67%
SK-MEL-2
  inhibition of growth at 10 µM: 68%
MDA-MB-231
  inhibition of growth at 10 µM: 80%
CDK9/cyclin T1
  IC50: > 25000 nM
